The results in this text go back to the EternaBench riboswitch data.

In the series the test system is MS2 coat protein. As to the kind of experiment: apparent Kd, MS2 coat protein; higher = weaker binding; RNA-MaP array; FMN 200 µM where present. In outline:
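Designs were transcribed by stalled E. coli RNA polymerase on Illumina sequencing-chip clusters. They were titrated with SNAP-549-labelled MS2 coat protein from 0.7 or 1.5 nM, doubling to 3 µM, without and then with constant ligand. Buffer: 100 mM Tris-HCl pH 7.5, 80 mM KCl, 4 mM MgCl2, BSA, DTT, yeast tRNA, Tween-20. Green signal was normalised to red-channel RNA signal and control-cluster median Fmax. Apparent Kd is the median of filtered per-cluster binding-curve fits.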

Where [1] appears, read: designed as: OFF switch for flavin mononucleotide, no ligand.
The mark [2] stands for this setting: ligand present: flavin mononucleotide, designed as: OFF switch for flavin mononucleotide.
[3] abbreviates: designed as: ON switch for flavin mononucleotide, no ligand.
Where [4] appears, read: ligand present: flavin mononucleotide, designed as: ON switch for flavin mononucleotide.

By apparent Kd is commonly meant the concentration giving half-maximal binding under the conditions of the assay. As to “AUGUUACAUGAGGAUCACCCAUGUGAGGAUAUGUGUACCCGUAAAAAAGUGUCGGGCCACAGAAGGCAUUUGGA”, the “apparent Kd” value stood at 47.3 nM under setting [1] and 75 nM under setting [2].
“GGAAAGAAAAGCGAGGAUAUGCUAGGUAAUACAUGAGGAUCACCCAUGUUUUUUUUUAACAAAUUGCAGAAGGCGCAAGAAAGAAA”: the “apparent Kd” value reads like this: under setting [3], 24.5 nM; under setting [4], 17.4 nM.
For the sequence “CUUAGACAUGAGGAUCACCCAUGUGAGGAUAUGAUGCGAUCGUGCUGACAUGAUCGCAUCAGAAGGCACAAAUG”, the “apparent Kd” value under setting [1] stood at 141 nM and the “apparent Kd” value under setting [2] is 173 nM.
In the case of “GCUGCGCGAGGAUAUGCGGUUCGCGCGGUGGCCGCUGGCGGACAUGAGGAUCACCCAUGUAGAAGGCGUGCGGG”, the “apparent Kd” value was determined as 17 nM under setting [1] and 19.4 nM under setting [2].
As to “AAGAAAGAAACAUAGGAUAUCAAGAAUAUAACAUGAGGAUCACCCAUGUAAAUACGAAAGUAUAAUGAGAAGGAUGGAUGAUCUUC”, the “apparent Kd” value is, setting by setting: under setting [3], 93.7 nM; under setting [4], 89 nM.
Turning to “AGCAGACGAGGAUAUGAUAAAGAUCACAUGAGGAUCACCCAUGUACGCAGGAUACUGCGAUCAGAAGGCGUCUGCU”, the “apparent Kd” value by setting is: under setting [1], 13 nM; under setting [2], 13.8 nM.
“GGAGCCGAUACUGAGGAUAUUCAUAUUAAAACAUGAGGAUCACCCAUGUAGGCCAGAAGGCCUUGGGAGAAGGCAGAUCGGCUCC”: the “apparent Kd” value under setting [3] turned out to be 417 nM and the “apparent Kd” value under setting [4] amounted to 26 nM.
For “ACCUCACAUGAGGAUCACCCAUGUCAGGAUAUCUUUUAAAACAGCAAUCCUGUCGCUGAGAGAAGGGACAUUAA”, the “apparent Kd” value under setting [1] came out at 27.6 nM and the “apparent Kd” value under setting [2] is 35.6 nM.
For “AAUUUAAUACAUGAGGAUCACCCAUGUAAAUUAAUUAAGAUCAAGGAUAUCAGCUCGUUUAGAGCUGAGAAGGUGAUCACAUGU”, the “apparent Kd” value runs as follows: under setting [3], 343 nM; under setting [4], 97 nM.
On to “GUGGUACAUGAGGAUCACCCAUGUUAGGAUAUCGCGUGAGGUUUUGCUUCCGCGCGCGCGAGAAGGGACGUCUU”, for which the “apparent Kd” value was 28.3 nM under setting [1] and 23.9 nM under setting [2].
Consider “GACUGAUUGUAGAAGGUACUUGACAAUAUAUUUAAUUAUUGUAGACAUGAGGAUCACCCAUGUAGUAAGGAUAUACUUAUAACA”, for which the “apparent Kd” value by setting is: under setting [3], 18.4 nM; under setting [4], 9.96 nM.
With “UGGUACUAGGGAGGAUAUGAGAAGAUACAUGAGGAUCACCCAUGUUUAAGAAUGCCGAGAGGCAACUAGAAGGCCCUAGUACCU”, the “apparent Kd” value reads like this: under setting [3], 7.85 nM; under setting [4], 5.23 nM.
For “GCGGAACAUGAGGAUCACCCAUGUAAAGGGUGUAAAGGAUAUUAUUGGGAGAAGGUAGGGUAAGAAGGUUGCUUGG”, the “apparent Kd” value reads like this: under setting [3], 887 nM; under setting [4], 1280 nM.
For “CGAAGUCCGUAGAAGGGUGACAUGAGGAUCACCCAUGUGCGAGCGGAGAGAGUCAGCGGCUCGCCACAGGAUAUACGGAGCACG”, the “apparent Kd” value by setting is: under setting [3], 103 nM; under setting [4], 29.1 nM.
With “UUUGUCUGUGUGAGGAUAUACUUUGUUUGGUCGUUGUAGAAGGCACAUGAGGAUCACCCAUGUAUUUUGUUGUG”, the “apparent Kd” value amounted to 28.7 nM under setting [1] and 31.7 nM under setting [2].
The matching figures for “CGUGGCCGAGGAUAUACGGACGUGUCGCCGGGUGUCGUGGGACAUGAGGAUCACCCAUGUAGAAGGUGGUUGUC”: 53.5 nM and 39 nM.
On to “GUGCCUUGGGAGAAGGCCGUAUGCAAAGCAUACGGAGGAUAUUCAUACCGGAAACGGACAUGAGGAUCACCCAUGUGGCACAAA”, for which the “apparent Kd” value runs as follows: under setting [3], 1360 nM; under setting [4], 46.1 nM.
Regarding “AAUAUGAGCUGGAAUAAACCUGAAACAUGAGGAUCACCCAUGUAGGAUAUCAGCACGAUAAGUGCUGAGAAGGACAACCAGCUC”, the “apparent Kd” value by setting is: under setting [1], 14.6 nM; under setting [2], 16.6 nM.
For “UUAAAUCAUGUAGGAUAUGCAUGGCGAAGCUACGCAGAAGGACAUGAGGAUCACCCAUGUUAUACCUACCCAGUUCGGUGGGAA” the same measures were 81 nM and 241 nM.
Take “UGCCUGAGUCGAGGAUAUUAUGGAUCAAUUAAUACAUGAGGAUCACCCAUGUAAUUAAUUUAACAUGAGAAGGUGACUCAGGCU”: the “apparent Kd” value worked out at 12.2 nM under setting [3] and 10.2 nM under setting [4].
Consider “AGCUAUUAAUCAGGAUAUAGGGACAUGAGGAUCACCCAUGUGUACAUGAUAAAAUGUGAUCACGUCUAGAAGGGAUUACUAACA”, for which the “apparent Kd” value is, setting by setting: under setting [3], 77 nM; under setting [4], 79.8 nM.
Consider “GCGUAAAAUGUAGGAUAUGACACAGGAAACUGGUCAGAAGGACAUGAGGAUCACCCAUGUAAAAUGUUCAAGAAUAACUCAUGC”, for which the “apparent Kd” value under setting [2] is 172 nM.
Take “CAUGUCUGAGGAUAUCGUUUUUUGUACAUGAGGAUCACCCAUGUCCUAUUUUUUAUAUUACGAGAAGGCAGUGGAU”: the “apparent Kd” value reads like this: under setting [1], 36.4 nM; under setting [2], 22.2 nM.
Turning to “AGAUGUGAACAUGAGGAUCACCCAUGUGACUAGGUUUAUUUCAGAAGGCAUUAAUAGAGAUUAUAUGAGGAUAUGAAGUUUUAA”, the “apparent Kd” value turned out to be 11.8 nM under setting [3] and 7.11 nM under setting [4].
For “CGGUACUGAGGAUAUACAUGAGGAUCACCCAUGUGUUCCAGCUAGCGUACUGGCAUUUGUAGAAGGCGGUGCUG”, the “apparent Kd” value stood at 16.8 nM under setting [1] and 48 nM under setting [2].
The matching figures for “UAUUAGUGAGGAUAUGAGUCGUAGAACAAUAGUACUACGUCUCAGAAGGCACAUGAGGAUCACCCAUGUUCCUU”: 13.6 nM and 44.9 nM.
“CGCUGUCUCGCAGGAUAUGCAUUGGAUUACAAUGCAGAAGGGCGAUUACAUGAGGAUCACCCAUGUGUUGACAGUGAAGAAGAU”: the “apparent Kd” value is, setting by setting: under setting [3], 113 nM; under setting [4], 25.5 nM.
Consider “AAUAACAGAGGAUAUACUAUUUUAUGUGUUUGUUGUUUUAAACAUGAGGAUCACCCAUGUAGAAGGCUGAAUGA”, for which the “apparent Kd” value by setting is: under setting [1], 22.8 nM; under setting [2], 27.6 nM.
For “AUAGCACAUGAGGAUCACCCAUGUGAGGAUAUUAGACCAUGGCUCUCAAAGACCAUGCUGAGAAGGCACUCGGG” the same measures were 35.5 nM and 82.5 nM.
Regarding “GUUUCUAUAUGUUAUAUUUAACAGUCAGAAGGUGAUACUACGACAUGAGGAUCACCCAUGUAAUUCAAGGAUAUGAACUUAAUC”, the “apparent Kd” value by setting is: under setting [3], 1110 nM; under setting [4], 450 nM.
Turning to “UCGGGUUAUACAGGAUAUGUUUAGGAUAAUACAUGCAGUUAUUAAUUAAUGACAGAAGGGUAUACAUGAGGAUCACCCAUGUCA”, the “apparent Kd” value reads like this: under setting [1], 707 nM; under setting [2], 374 nM.
For the sequence “GCCAUCGCAUGAGGAUAUGCUCCCGUUUCGGGAGCAGAAGGCAUGUCAUAAGACAUGAGGAUCACCCAUGUAGUUAAGAUGGCA”, the “apparent Kd” value is, setting by setting: under setting [3], 723 nM; under setting [4], 32.5 nM.
The matching figures for “UUUUUAAAUAUAGGAUAUGGAAACAUGAGGAUCACCCAUGUAUGAUAAGAUAAAUUAUGAUAUAGCCAGAAGGAUACAAUUUUU”: 31.9 nM and 38.6 nM.
The matching figures for “GGGAGUGGAGGGAAUAACAUGAGGAUCACCCAUGUAUGGGAGAGAAGGCAGAUUGGAGGGCGAUCUGAGGAUAUUUAGACUCUU”: 13.1 nM and 10.7 nM.
The matching figures for “GUUGCUUUCCGAGGAUAUUCAGGGCGUGGCUAUACAUGAGGAUCACCCAUGUGGCGGAAGCCUAGGGAGAAGGCGGGCUGCUUC”: 18.4 nM and 16.3 nM.
Consider “AAGUAGGUAGGAUAUACAUGGAUAUACAUUCAUGUGGACCUACAUGAGGAUCACCCAUGUAGAAGGACCUACAA”, for which the “apparent Kd” value reads like this: under setting [1], 34.8 nM; under setting [2], 64.2 nM.
For “CCUCUACAUGAGGAUCACCCAUGUGAGGAUAUCAAAGCCAGAGCGGCGCUCUGGCCCAUGAGAAGGUGCAUGGA” the same measures were 25.9 nM and 133 nM.
For “CACGGAUAGUAGAAGGGUGACAUGAGGAUCACCCAUGUACACAUGCGUAUUAAAGUAUGUGAUCCACAGGAUAUACUAUCCGUG”, the “apparent Kd” value by setting is: under setting [3], 776 nM; under setting [4], 93.8 nM.
Take “UGCAUCUGAGGAUAUCACAUGUGGAACAUGAGGAUCACCCAUGUGAUCCACAUGCCGUUGUGAGAAGGCAGUAAAA”: the “apparent Kd” value runs as follows: under setting [1], 314 nM; under setting [2], 193 nM.
Take “AUAAAAGUGACAUGAGGAUCACCCAUGUGAAUUAGUAGUAGCAGAAGGCACGUGGGAAGACCAAGUGAGGAUAUGUAACUUUAG”: the “apparent Kd” value by setting is: under setting [3], 625 nM; under setting [4], 59.2 nM.
In the case of “UUAUUGUGAGGAUAUCCAAUAUAUGACAUGAGGAUCACCCAUGUUUCCACUCGUACCUCCGGAGAAGGCACAUUUU”, the “apparent Kd” value is, setting by setting: under setting [1], 30.8 nM; under setting [2], 21.7 nM.
Regarding “AUAUUACGAGGAUAUCGUCUCUCCCACAUGAGGAUCACCCAUGUUAUCCAUGUUUCGUUUCGAGAAGGCGUAAGUU”, the “apparent Kd” value is, setting by setting: under setting [1], 75.9 nM; under setting [2], 58 nM.
In the case of “AUUAAACAUGAGGAUCACCCAUGUAAUAAUAUGGGAGGAUAUGCGAAUUUAAUUAUUUAAGCAGAAGGCCUAAUUA”, the “apparent Kd” value runs as follows: under setting [3], 63 nM; under setting [4], 19.2 nM.
“UGAUACAUGAGGAUCUCCCAUGACAUGAGGAUCACCCAUGUGCAGGAUAUACGUGUGAUAAUAUAGUAGAAGGGCAGUCUAUGU”: the “apparent Kd” value under setting [1] was 189 nM and the “apparent Kd” value under setting [2] worked out at 248 nM.
Take “UAUUAUGUCAGAGGAUAUAUAAAUAAAUUUAUAACAUGAGGAUCACCCAUGUACUUUAGUGUGAGGUAGAAGGUUGAUAAGAUA”: the “apparent Kd” value turned out to be 37.2 nM under setting [3] and 22.6 nM under setting [4].
For “AAAACAUGAGGAUCACCCAUGUAAAGAACGCUUAAUAGAUCUGAGGAUAUACUAGAAUUUAGGUAGUAGAAGGCAGUGGGUACA”, the “apparent Kd” value stood at 46.6 nM under setting [3] and 30.7 nM under setting [4].
For “AGUAACAGAGGAUAUACUGUUUUAUGUGUUUAUUGUUUUGAACAUGAGGAUCACCCAUGUAGAAGGCUGAAUAA”, the “apparent Kd” value runs as follows: under setting [1], 23.3 nM; under setting [2], 20.9 nM.
In the case of “GUGGUCUGACAUGAGGAUCACCCAUGUGGAAUAAAUACGGGUUAGGAUAUCUUGAGGAUCACCCAAGAGAAGGGAUGGAUGGUC”, the “apparent Kd” value was found to be 100 nM under setting [3] and 106 nM under setting [4].
